Reference: ChEMBL document CHEMBL4382192, “Discovery of a potent dual ALK and EGFR T790M inhibitor” (Eur J Med Chem, 2017)

Legend:
[1] = target: Serine/threonine-protein kinase 26 (Homo sapiens) (UniProt Q9P289); test: Binding affinity to wild-type human full length MST4 (M1 to P416 residues) expressed in mammalian expression system assessed as residual binding level at 1 uM by Kinomescan method relative to control
Method in brief: (§1)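 Single-point kinome-wide KINOMEscan binding panel, test compound at 1 μM, run by the provider's standard protocol.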

[2] = tested on: Tyrosine-protein kinase ABL1 (Homo sapiens), P00519 [Y253F]; test: Binding affinity to human phosphorylated ABL1 Y253F mutant (S229 to K512 residues) expressed in mammalian expression system assessed as residual binding level at 1 uM by Kinomescan method relative to control
Method in brief: (§2)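 Kinome-wide selectivity panel run by the KINOMEscan method, with the test compound at a single concentration of 1 μM. Wild-type and mutant kinases were profiled in the same screen.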

[3] = target: Serine/threonine-protein kinase Nek1 (Homo sapiens) (UniProt Q96PY6); test: Binding affinity to wild-type human partial length NEK1 (M1 to K278 residues) expressed in bacterial expression system assessed as residual binding level at 1 uM by Kinomescan method relative to control
[4] = target: Receptor tyrosine-protein kinase erbB-4 (Homo sapiens, UniProt Q15303); test: Inhibition of recombinant N-terminal GST-tagged human ErbB4 cytoplasmic domain expressed in baculovirus expression system by Z-LYTE assay
[5] = target: Tyrosine-protein kinase ABL1 (Homo sapiens) (UniProt P00519); test: Binding affinity to wild-type human non-phosphorylated ABL1 (S229 to K512 residues) expressed in mammalian expression system assessed as residual binding level at 1 uM by Kinomescan method relative to control
[6] = target: Casein kinase I isoform alpha-like (Homo sapiens) (UniProt Q8N752); test: Binding affinity to wild-type human full length CSNK1A1L (M1 to N337 residues) expressed in bacterial expression system assessed as residual binding level at 1 uM by Kinomescan method relative to control
[7] = target: Activin receptor type-1B (Homo sapiens) (UniProt P36896); test: Binding affinity to wild-type human ACVR1B (S187 to I505 residues) expressed in bacterial expression system assessed as residual binding level at 1 uM by Kinomescan method relative to control
[8] = tested on: Tyrosine-protein kinase ABL1 (Homo sapiens), P00519 [F317L]; test: Binding affinity to human phosphorylated ABL1 F317L mutant (S229 to K512 residues) expressed in mammalian expression system assessed as residual binding level at 1 uM by Kinomescan method relative to control; method in brief: as §2
[9] = target: Cyclin-G-associated kinase (Homo sapiens) (UniProt O14976); test: Binding affinity to wild-type human partial length GAK (G13 to Y338 residues) expressed in bacterial expression system assessed as residual binding level at 1 uM by Kinomescan method relative to control
[10] = tested on: Mast/stem cell growth factor receptor Kit (Homo sapiens), P10721 [V559D,T670I]; test: Binding affinity to human partial length KIT V559D/T670I double mutant (Y545 to D952 residues) expressed in bacterial expression system assessed as residual binding level at 1 uM by Kinomescan method relative to control; method in brief: as §2
[11] = target: Cyclin-dependent kinase 17 (Homo sapiens) (UniProt Q00537); test: Binding affinity to wild-type human full length PCTK2 (M1 to F523 residues) expressed in bacterial expression system assessed as residual binding level at 1 uM by Kinomescan method relative to control; method in brief: as §1
[12] = target: Serine/threonine-protein kinase RIO1 (Homo sapiens) (UniProt Q9BRS2); test: Binding affinity to wild-type human full length RIOK1 (M1 to K568 residues) expressed in bacterial expression system assessed as residual binding level at 1 uM by Kinomescan method relative to control; method in brief: as §1
Serine/threonine-protein kinase RIO1 (Homo sapiens), sequence (Q9BRS2 whole entry, the tested form may be a part): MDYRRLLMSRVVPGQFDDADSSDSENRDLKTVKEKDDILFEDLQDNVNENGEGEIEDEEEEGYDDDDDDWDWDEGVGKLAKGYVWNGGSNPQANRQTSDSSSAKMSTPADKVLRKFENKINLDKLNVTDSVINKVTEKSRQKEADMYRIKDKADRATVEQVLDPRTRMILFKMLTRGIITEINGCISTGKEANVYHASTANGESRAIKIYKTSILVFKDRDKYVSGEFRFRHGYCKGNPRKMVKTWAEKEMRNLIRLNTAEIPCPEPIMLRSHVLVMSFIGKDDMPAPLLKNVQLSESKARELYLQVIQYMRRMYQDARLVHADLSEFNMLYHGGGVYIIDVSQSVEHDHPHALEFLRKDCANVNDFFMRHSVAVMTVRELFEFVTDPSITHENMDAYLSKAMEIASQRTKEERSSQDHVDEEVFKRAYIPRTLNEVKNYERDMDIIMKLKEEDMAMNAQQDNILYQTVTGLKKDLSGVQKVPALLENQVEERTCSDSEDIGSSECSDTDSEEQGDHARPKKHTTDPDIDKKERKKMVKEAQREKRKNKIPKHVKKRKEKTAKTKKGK

[13] = target: T1, Activated CDC42 kinase 1 (Homo sapiens, UniProt Q07912); test: Inhibition of recombinant GST-tagged human TNK2 catalytic/cytoplasmic domain (110 to 476 residues) expressed in baculovirus expression system by LanthaScreen assay
[14] = Drug uptake in mouse lung at 10 mg/kg, po after 8 hrs; assay type: ADME, organism-based; details: read-out: Drug uptake
[15] = target: Inhibitor of nuclear factor kappa-B kinase subunit alpha (Homo sapiens) (UniProt O15111); test: Binding affinity to wild-type human full length IKK-alpha (M1 to E745 residues) expressed in mammalian expression system assessed as residual binding level at 1 uM by Kinomescan method relative to control; method in brief: as §1
[16] = target: Cyclin-dependent kinase 4/cyclin D1 (Homo sapiens) (UniProt P11802+P24385); test: Binding affinity to wild-type human full length CDK4/cyclinD1 (M1 to E303 residues) expressed in mammalian expression system assessed as residual binding level at 1 uM by Kinomescan method relative to control
[17] = target: Serine/threonine-protein kinase PLK1 (Homo sapiens) (UniProt P53350); test: Binding affinity to wild-type human partial length PLK1 (A33 to F325 residues) expressed in mammalian expression system assessed as residual binding level at 1 uM by Kinomescan method relative to control
Serine/threonine-protein kinase PLK1 (Homo sapiens), sequence (P53350 whole entry, the tested form may be a part): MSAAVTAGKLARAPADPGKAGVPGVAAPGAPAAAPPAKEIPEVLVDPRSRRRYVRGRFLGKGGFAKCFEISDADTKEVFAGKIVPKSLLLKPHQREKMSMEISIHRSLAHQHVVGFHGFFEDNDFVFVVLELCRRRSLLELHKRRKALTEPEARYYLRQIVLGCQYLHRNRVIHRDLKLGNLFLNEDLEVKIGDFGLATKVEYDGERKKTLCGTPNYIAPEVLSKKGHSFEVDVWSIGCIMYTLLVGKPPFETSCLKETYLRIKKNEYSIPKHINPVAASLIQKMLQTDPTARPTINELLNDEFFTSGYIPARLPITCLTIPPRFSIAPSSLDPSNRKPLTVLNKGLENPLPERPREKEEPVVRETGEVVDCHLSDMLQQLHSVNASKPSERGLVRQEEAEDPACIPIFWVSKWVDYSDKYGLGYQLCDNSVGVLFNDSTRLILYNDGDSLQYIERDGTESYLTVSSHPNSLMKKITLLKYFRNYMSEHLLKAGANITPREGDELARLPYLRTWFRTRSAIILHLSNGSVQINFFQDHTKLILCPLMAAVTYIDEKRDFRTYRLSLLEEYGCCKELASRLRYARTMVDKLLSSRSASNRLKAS

[18] = target: Dual specificity mitogen-activated protein kinase kinase 4 (Homo sapiens) (UniProt P45985); test: Binding affinity to wild-type human partial length MEK4 (S84 to D399 residues) expressed in mammalian expression system assessed as residual binding level at 1 uM by Kinomescan method relative to control
Dual specificity mitogen-activated protein kinase kinase 4 (Homo sapiens), sequence (P45985 whole entry, the tested form may be a part): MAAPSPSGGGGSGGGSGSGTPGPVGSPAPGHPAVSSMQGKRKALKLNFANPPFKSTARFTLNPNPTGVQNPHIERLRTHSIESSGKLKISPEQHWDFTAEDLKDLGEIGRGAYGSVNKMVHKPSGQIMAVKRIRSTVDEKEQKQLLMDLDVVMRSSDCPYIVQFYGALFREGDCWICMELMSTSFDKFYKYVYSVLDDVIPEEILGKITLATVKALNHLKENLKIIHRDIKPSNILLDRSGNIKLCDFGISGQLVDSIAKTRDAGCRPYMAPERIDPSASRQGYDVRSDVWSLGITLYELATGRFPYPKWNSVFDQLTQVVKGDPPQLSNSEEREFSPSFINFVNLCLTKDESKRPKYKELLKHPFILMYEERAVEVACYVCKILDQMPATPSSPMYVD

[19] = target: Serine/threonine-protein kinase BRSK2 (Homo sapiens) (UniProt Q8IWQ3); test: Binding affinity to wild-type human full length BRSK2 (M1 to L674 residues) expressed in bacterial expression system assessed as residual binding level at 1 uM by Kinomescan method relative to control
Serine/threonine-protein kinase BRSK2 (Homo sapiens), sequence (Q8IWQ3 whole entry, the tested form may be a part): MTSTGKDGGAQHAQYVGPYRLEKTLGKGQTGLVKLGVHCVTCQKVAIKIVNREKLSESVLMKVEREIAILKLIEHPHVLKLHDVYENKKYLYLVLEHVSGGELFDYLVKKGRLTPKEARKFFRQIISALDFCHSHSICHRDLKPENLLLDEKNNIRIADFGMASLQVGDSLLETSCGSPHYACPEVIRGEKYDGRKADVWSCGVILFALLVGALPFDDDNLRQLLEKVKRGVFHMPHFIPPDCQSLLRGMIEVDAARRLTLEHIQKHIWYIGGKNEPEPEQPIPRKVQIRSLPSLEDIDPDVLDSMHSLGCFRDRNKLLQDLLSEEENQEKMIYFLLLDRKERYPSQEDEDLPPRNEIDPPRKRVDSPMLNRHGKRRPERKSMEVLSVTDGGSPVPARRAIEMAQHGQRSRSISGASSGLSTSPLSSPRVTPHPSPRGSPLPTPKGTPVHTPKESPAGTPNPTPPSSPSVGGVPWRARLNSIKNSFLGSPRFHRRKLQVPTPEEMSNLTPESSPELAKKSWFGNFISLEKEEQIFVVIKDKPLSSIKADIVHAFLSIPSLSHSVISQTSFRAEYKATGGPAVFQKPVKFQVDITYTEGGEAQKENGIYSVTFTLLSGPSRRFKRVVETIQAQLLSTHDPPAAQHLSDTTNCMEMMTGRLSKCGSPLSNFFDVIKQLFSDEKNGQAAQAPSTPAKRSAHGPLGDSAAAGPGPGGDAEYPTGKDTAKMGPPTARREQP

[20] = target: Activin receptor type-1-like (Homo sapiens) (UniProt P37023); test: Binding affinity to wild-type human ACVRL1 (L164 to Q503 residues) expressed in bacterial expression system assessed as residual binding level at 1 uM by Kinomescan method relative to control
[21] = target: Ribosomal protein S6 kinase beta-1 (Homo sapiens) (UniProt P23443); test: Binding affinity to wild-type human partial length S6K1 (M1 to S421 residues) expressed in mammalian expression system assessed as residual binding level at 1 uM by Kinomescan method relative to control
Ribosomal protein S6 kinase beta-1 (Homo sapiens), sequence (P23443 whole entry, looked up, the tested form may be a part): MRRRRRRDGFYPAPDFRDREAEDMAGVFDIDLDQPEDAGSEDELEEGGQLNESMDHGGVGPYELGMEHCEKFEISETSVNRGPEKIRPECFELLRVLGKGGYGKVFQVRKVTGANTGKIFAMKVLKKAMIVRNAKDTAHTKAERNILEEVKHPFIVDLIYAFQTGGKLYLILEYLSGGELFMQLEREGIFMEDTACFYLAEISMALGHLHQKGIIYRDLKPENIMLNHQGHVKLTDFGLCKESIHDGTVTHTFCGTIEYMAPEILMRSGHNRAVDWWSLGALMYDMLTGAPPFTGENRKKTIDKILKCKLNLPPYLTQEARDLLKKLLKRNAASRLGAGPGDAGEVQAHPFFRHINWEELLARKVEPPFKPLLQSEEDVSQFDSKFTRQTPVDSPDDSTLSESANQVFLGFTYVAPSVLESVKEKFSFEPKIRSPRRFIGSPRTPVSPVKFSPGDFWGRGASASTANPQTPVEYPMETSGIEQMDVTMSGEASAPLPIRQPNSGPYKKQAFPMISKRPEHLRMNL

[22] = tested on: Epidermal growth factor receptor (Homo sapiens), P00533 [L858R]; test: Binding affinity to human partial length EGFR L858R mutant (R669 to V1011 residues) expressed in bacterial expression system assessed as residual binding level at 1 uM by Kinomescan method relative to control; method in brief: as §2
[23] = target: Ephrin type-B receptor 3 (Homo sapiens) (UniProt P54753); test: Binding affinity to wild-type human partial length EPHB3 (Q599 to T928 residues) expressed in bacterial expression system assessed as residual binding level at 1 uM by Kinomescan method relative to control
Ephrin type-B receptor 3 (Homo sapiens), sequence (P54753 whole entry, the tested form may be a part): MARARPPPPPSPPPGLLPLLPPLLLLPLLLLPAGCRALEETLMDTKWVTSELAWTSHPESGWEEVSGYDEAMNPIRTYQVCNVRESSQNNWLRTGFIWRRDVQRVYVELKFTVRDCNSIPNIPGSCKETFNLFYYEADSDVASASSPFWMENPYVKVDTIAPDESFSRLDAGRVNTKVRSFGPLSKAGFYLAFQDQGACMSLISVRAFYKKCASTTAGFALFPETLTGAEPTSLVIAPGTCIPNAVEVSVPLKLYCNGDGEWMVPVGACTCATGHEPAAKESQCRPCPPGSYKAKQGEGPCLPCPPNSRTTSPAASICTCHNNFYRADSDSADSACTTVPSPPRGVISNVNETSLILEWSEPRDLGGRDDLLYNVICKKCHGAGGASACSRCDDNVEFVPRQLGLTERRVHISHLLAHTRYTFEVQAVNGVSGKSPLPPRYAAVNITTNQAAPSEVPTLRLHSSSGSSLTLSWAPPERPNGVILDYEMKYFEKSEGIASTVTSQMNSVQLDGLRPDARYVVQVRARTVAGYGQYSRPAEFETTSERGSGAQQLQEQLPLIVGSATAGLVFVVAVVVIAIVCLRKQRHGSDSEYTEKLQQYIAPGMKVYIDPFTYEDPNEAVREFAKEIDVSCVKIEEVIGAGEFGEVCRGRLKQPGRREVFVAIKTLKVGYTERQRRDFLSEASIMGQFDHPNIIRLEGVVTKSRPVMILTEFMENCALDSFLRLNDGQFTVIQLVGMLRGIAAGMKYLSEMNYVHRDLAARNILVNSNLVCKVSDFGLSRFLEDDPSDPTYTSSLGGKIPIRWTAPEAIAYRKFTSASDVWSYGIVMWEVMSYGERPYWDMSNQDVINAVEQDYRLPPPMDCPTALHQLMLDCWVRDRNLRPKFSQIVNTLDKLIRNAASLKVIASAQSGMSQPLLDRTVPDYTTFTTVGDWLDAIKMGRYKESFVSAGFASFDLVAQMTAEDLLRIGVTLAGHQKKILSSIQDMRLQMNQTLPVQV

[24] = target: Serine/threonine-protein kinase D3 (Homo sapiens) (UniProt O94806); test: Binding affinity to wild-type human partial length PRKD3 (S543 to E863 residues) expressed in bacterial expression system assessed as residual binding level at 1 uM by Kinomescan method relative to control
Serine/threonine-protein kinase D3 (Homo sapiens), sequence (O94806 whole entry, the tested form may be a part): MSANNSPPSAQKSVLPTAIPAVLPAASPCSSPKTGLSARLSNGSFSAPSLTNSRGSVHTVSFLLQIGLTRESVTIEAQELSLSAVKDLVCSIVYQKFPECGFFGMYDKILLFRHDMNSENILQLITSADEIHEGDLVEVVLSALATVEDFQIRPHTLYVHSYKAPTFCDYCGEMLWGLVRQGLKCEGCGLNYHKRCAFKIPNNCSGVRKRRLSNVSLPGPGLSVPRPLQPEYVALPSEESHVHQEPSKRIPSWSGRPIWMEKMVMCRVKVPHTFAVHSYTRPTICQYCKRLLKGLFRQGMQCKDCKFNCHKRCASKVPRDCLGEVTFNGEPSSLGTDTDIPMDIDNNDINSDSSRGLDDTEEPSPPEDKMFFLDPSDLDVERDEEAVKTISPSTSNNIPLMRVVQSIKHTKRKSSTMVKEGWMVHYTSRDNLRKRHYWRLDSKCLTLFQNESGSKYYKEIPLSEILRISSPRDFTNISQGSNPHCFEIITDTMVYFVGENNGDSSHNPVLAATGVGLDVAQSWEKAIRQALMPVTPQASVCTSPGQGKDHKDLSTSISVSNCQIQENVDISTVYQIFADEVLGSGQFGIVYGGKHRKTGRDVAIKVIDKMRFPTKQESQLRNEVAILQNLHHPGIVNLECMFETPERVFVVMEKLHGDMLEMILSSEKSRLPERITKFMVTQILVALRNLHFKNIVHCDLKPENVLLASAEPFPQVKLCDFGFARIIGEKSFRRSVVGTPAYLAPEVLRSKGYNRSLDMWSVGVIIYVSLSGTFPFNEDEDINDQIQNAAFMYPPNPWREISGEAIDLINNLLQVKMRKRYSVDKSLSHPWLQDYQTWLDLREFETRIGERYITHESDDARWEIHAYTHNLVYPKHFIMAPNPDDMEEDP

[25] = target: T1, Activated CDC42 kinase 1; test: Binding affinity to wild-type human partial length TNK2 (S159 to D474 residues) expressed in bacterial expression system assessed as residual binding level at 1 uM by Kinomescan method relative to control

Q: With `C=CC(=O)Nc1cc(Nc2ncc(Cl)c(Nc3ccccc3S(=O)(=O)C(C)C)n2)c(OC)cc1N(C)CCN(C)C` as the molecule, how does the Activity [1] read?
A: 29%

Q: What about the Activity [2] of the same molecule?
A: 2.1%

Q: And the Activity [3]?
A: 68%

Q: What about the IC50 [4] of the same molecule?
A: 3 nM

Q: What about the Activity [5] of the same molecule?
A: 8.4%

Q: What about the Activity [6] of the same molecule?
A: 86%

Q: What about the Activity [7] of the same molecule?
A: 16%

Q: What about the Activity [8] of the same molecule?
A: 2.9%

Q: What about the Activity [9] of the same molecule?
A: 29%

Q: What about the Activity [10] of the same molecule?
A: 60%

Q: What about the Activity [11] of the same molecule?
A: 74%

Q: And the Activity [12]?
A: 92%

Q: What about the IC50 [13] of the same molecule?
A: 13 nM

Q: And the concentration at 8 h [14]?
A: 740 nM

Q: And the Activity [15]?
A: 96%

Q: And the Activity [16]?
A: 94%

Q: And the Activity [17]?
A: 83%

Q: And the Activity [18]?
A: 100%

Q: What about the Activity [19] of the same molecule?
A: 49%

Q: What about the Activity [20] of the same molecule?
A: 30%

Q: What about the Activity [21] of the same molecule?
A: 94%

Q: What about the Activity [22] of the same molecule?
A: 0%

Q: And the Activity [23]?
A: 63%

Q: And the Activity [24]?
A: 0%

Q: What about the Activity [25] of the same molecule?
A: 0.15%
